Results as given in ChEMBL document CHEMBL1125639, “Synthesis and resolution of (+-)-7-chloro-8-hydroxy-1-(3'-iodophenyl)-3-methyl-2,3,4,5-tetrahydro- 1H-3- benzazepine (TISCH): a high affinity and selective iodinated ligand for CNS D1 dopamine receptor” (J Med Chem, 1991).
Where “and” joins values, the source holds several entries; their conditions need not be identical. Equal entries are not always repeated.

Tests used:
Rattus norvegicus [1] = experiment: Biodistribution ratio measured as the ratio of compound present in brain to that of blood at 30 minutes after intravenous injection; assay type: ADME, organism-based; settings: 0.5 h
In short: (§1)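 Male Sprague-Dawley rats (225-300 g) given 0.2 mL saline containing [125I]-labeled ligand (2-5 μCi, ~2200 Ci/mmol) via femoral vein under ether anesthesia; sacrificed at set times by cardiac excision. Brain and blood weighed and gamma-counted against diluted injectate; ratio taken from % dose/gram values, 3 rats per time point.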

Rattus norvegicus [2] = experiment: Biodistribution of compound in rats brain after an intravenous injection was measured at 30 min; assay type: ADME, organism-based; settings: in vivo, 0.5 h
In short: (§2)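 Rats (male Sprague-Dawley, 225-300 g) given the 125I ligand (2-5 μCi, ~2200 Ci/mmol) in 0.2 mL saline via the femoral vein under ether anesthesia, then killed at set times. Whole brain removed, weighed and gamma-counted. % dose/organ is taken against diluted injectate aliquots. Mean of 3 rats ± std dev.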

Rattus norvegicus [3] = experiment: Biodistribution of compound in rats brain after an intravenous injection was measured at 4 hr; assay type: ADME, organism-based; settings: in vivo; in short: as §2
Rattus norvegicus [4] = experiment: Biodistribution of compound in rats heart after an intravenous injection was measured at 1 hr; assay type: ADME, organism-based; settings: in vivo
In short: (§3)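 Male Sprague-Dawley rats (225-300 g), free access to food and water. Under ether anesthesia, given 0.2 mL saline containing 125I-labelled ligand (2-5 μCi, ~2200 Ci/mmol) into the femoral vein. Killed by cardiac excision at set times. Organs removed, weighed and gamma-counted. % dose/organ is taken against diluted injectate aliquots, with blood and muscle assumed to be 7% and 40% of body weight. Mean of 3 rats ± std dev.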

Rattus norvegicus [5] = experiment: Biodistribution of compound in rats heart after an intravenous injection was measured at 24 hr; assay type: ADME, organism-based; settings: in vivo; in short: as §3
Rattus norvegicus [6] = experiment: Biodistribution of compound in rats heart after an intravenous injection was measured at 2 min; assay type: ADME, organism-based; settings: in vivo; in short: as §3
Rattus norvegicus [7] = experiment: Biodistribution of compound in rats heart after an intravenous injection was measured at 30 min; assay type: ADME, organism-based; settings: in vivo, 0.5 h; in short: as §3
Rattus norvegicus [8] = experiment: Biodistribution of compound in rats heart after an intravenous injection was measured at 4 hr; assay type: ADME, organism-based; settings: in vivo; in short: as §3
Rattus norvegicus [9] = experiment: Biodistribution of compound in rats kidney after an intravenous injection was measured at 2 min; assay type: ADME, organism-based; settings: in vivo; in short: as §3
Rattus norvegicus [10] = experiment: Biodistribution of compound in rats kidney after an intravenous injection was measured at 30 min; assay type: ADME, organism-based; settings: in vivo, 0.5 h; in short: as §3
Rattus norvegicus [11] = experiment: Biodistribution of compound in rats kidney after an intravenous injection was measured at 4 hr; assay type: ADME, organism-based; settings: in vivo; in short: as §3
Rattus norvegicus [12] = experiment: Biodistribution of compound in rats liver after an intravenous injection was measured at 1 hr; assay type: ADME, organism-based; settings: in vivo; in short: as §3
Rattus norvegicus [13] = experiment: Biodistribution of compound in rats liver after an intravenous injection was measured at 24 hr; assay type: ADME, organism-based; settings: in vivo; in short: as §3
Rattus norvegicus [14] = experiment: Biodistribution of compound in rats liver after an intravenous injection was measured at 2 min; assay type: ADME, organism-based; settings: in vivo; in short: as §3
Rattus norvegicus [15] = experiment: Biodistribution of compound in rats liver after an intravenous injection was measured at 30 min; assay type: ADME, organism-based; settings: in vivo, 0.5 h; in short: as §3
Rattus norvegicus [16] = experiment: Biodistribution of compound in rats liver after an intravenous injection was measured at 4 hr; assay type: ADME, organism-based; settings: in vivo; in short: as §3
Rattus norvegicus [17] = experiment: Biodistribution of compound in rats lung after an intravenous injection was measured at 1 hr; assay type: ADME, organism-based; settings: in vivo; in short: as §3
Rattus norvegicus [18] = experiment: Biodistribution of compound in rats lung after an intravenous injection was measured at 24 hr; assay type: ADME, organism-based; settings: in vivo; in short: as §3
Rattus norvegicus [19] = experiment: Biodistribution of compound in rats lung after an intravenous injection was measured at 2 min; assay type: ADME, organism-based; settings: in vivo; in short: as §3
Rattus norvegicus [20] = experiment: Biodistribution of compound in rats lung after an intravenous injection was measured at 30 min; assay type: ADME, organism-based; settings: in vivo, 0.5 h; in short: as §3
Rattus norvegicus [21] = experiment: Biodistribution of compound in rats lung after an intravenous injection was measured at 4 hr; assay type: ADME, organism-based; settings: in vivo; in short: as §3
Rattus norvegicus [22] = experiment: Biodistribution of compound in rats spleen after an intravenous injection was measured at 4 hr; assay type: ADME, organism-based; settings: in vivo; in short: as §3
Rattus norvegicus [23] = experiment: Biodistribution of compound in rats thyroid after an intravenous injection was measured at 1 hr; assay type: ADME, organism-based, Thyroid gland; settings: in vivo; in short: as §3
Rattus norvegicus [24] = experiment: Biodistribution of compound in rats thyroid after an intravenous injection was measured at 24 hr; assay type: ADME, organism-based, Thyroid gland; settings: in vivo
In short: (§4)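 Male Sprague-Dawley rats (225-300 g), free access to food and water; under ether anesthesia, 0.2 mL saline containing [125I]-labeled ligand (2-5 μCi, ~2200 Ci/mmol) injected into femoral vein; killed by cardiac excision under ether at set times. […] removed, weighed, gamma-counted; % dose/organ from comparison with diluted aliquots of injectate; mean of 3 rats ± std dev.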

Rattus norvegicus [25] = experiment: Biodistribution of compound in rats thyroid after an intravenous injection was measured at 2 min; assay type: ADME, organism-based, Thyroid gland; settings: in vivo; in short: as §4
Rattus norvegicus [26] = experiment: Biodistribution of compound in rats thyroid after an intravenous injection was measured at 30 min; assay type: ADME, organism-based, Thyroid gland; settings: in vivo, 0.5 h; in short: as §4
Rattus norvegicus [27] = experiment: Biodistribution of compound in rats thyroid after an intravenous injection was measured at 4 hr; assay type: ADME, organism-based, Thyroid gland; settings: in vivo; in short: as §4
[28] = Biodistribution ratio measured as the ratio of compound present in brain to that of blood at 4 hr after intravenous injection; assay type: ADME, organism-based; settings: rat; in short: as §1

Biodistribution (Rattus norvegicus [1]): 12.7%
Biodistribution (Rattus norvegicus [2]): 0.798
Biodistribution (Rattus norvegicus [3]): 0.102
Biodistribution (Rattus norvegicus [4]): 0.088
Biodistribution (Rattus norvegicus [5]): 0.001
Biodistribution (Rattus norvegicus [6]): 1.14
Biodistribution (Rattus norvegicus [7]): 0.137
Biodistribution (Rattus norvegicus [8]): 0.014
Biodistribution (Rattus norvegicus [9]): 4.92
Biodistribution (Rattus norvegicus [10]): 0.945
Biodistribution (Rattus norvegicus [11]): 0.476
Biodistribution (Rattus norvegicus [12]): 9.814
Biodistribution (Rattus norvegicus [13]): 3.84
Biodistribution (Rattus norvegicus [14]): 15.78
Biodistribution (Rattus norvegicus [15]): 11.45
Biodistribution (Rattus norvegicus [16]): 7.638
Biodistribution (Rattus norvegicus [17]): 0.621
Biodistribution (Rattus norvegicus [18]): 0.012
Biodistribution (Rattus norvegicus [19]): 10.18
Biodistribution (Rattus norvegicus [20]): 1.24
Biodistribution (Rattus norvegicus [21]): 0.122
Biodistribution (Rattus norvegicus [22]): 0.015
Biodistribution (Rattus norvegicus [23]): 0.059
Biodistribution (Rattus norvegicus [24]): 0.268
Biodistribution (Rattus norvegicus [25]): 0.121
Biodistribution (Rattus norvegicus [26]): 0.042 and 0.042%
Biodistribution (Rattus norvegicus [27]): 0.118
Kp at 4 h [28]: 5.23
Structure (SMILES): CN1CCc2cc(Cl)c(O)cc2[C@@H](c2cccc(I)c2)C1
